Experimental data taken from the RNAGym collection of RNA variant scans (doi:10.1038/s41586-018-0170-7).

B1: tRNA (parent)
chain: GUUCCGUUGGCGUAAUGGUAACGCGUCUCCCUCCUAAGGAGAAGACUGCGGGUUCGAGUCCCGUACGGAACG

Variants of: B1
Test: yeast fitness, log relative to wild type (ln ratio); higher = fitter; tRNA-Arg(CCU), competitive growth, 37 C, 1 M NaCl
Outline: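 Fitness is the natural log of a genotype's generation count divided by that of the wild type. A combinatorial library of tRNA-Arg(CCU) variants sat on a HIS3 centromeric plasmid in BY4742 lacking the chromosomal gene, from two independent transformations. Pools grew 4 generations in SC-HIS at 30 °C, then ~6.5 generations (~26.5 h) in SC-HIS 1M NaCl at 37 °C, with three outputs per input. Generations came from OD-scaled log2 output/input frequency, inverse-variance weighted across replicates, with variants counted by 125 bp paired-end Illumina sequencing.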

| Variant | yeast fitness (ln) |
| --- | --- |
| GCUCCGUUGGCGUAAUGGUAACGCGUCUCCCUCCUAAGGAGAAGAUUGCGGGUUCGAGUCCCGUACGGAGCG | 0.000328 |
| GCUCCGUUGGCGUAAUGGUAACGCGUCUCCCUCCUAAGGAGAAGAUUGCGGGUUCGAGUCCCGUACGGAUCG | 0.0104 |
| GCUCCGUUGGCGUAAUGGUAACGCGUCUCCCUCCUAAGGAGAAGACUGCGGGUUCGAGUCCCGUAAGGAUCG | -0.0514 |
| GCUCCGUUGGCGUAAUGGUAACGCGUCUCCCUCCUAAGGAGAAGACUGCGGGUUCGAGUCCCGUAAGGAGCG | -0.11 |
| GCUCCGUUGGCGUAAUGGUAACGCGUCUCCCUCCUAAGGAGAAGAUUGCGGGUUCGAGUCCCGUAAGGAUCG | 0.075 |
| GCUCCGUUGGCGUAAUGGUAACGCGUCUCCCUCCUAAGGAGAAGAUUGCGGGUUCGAGUCCCGUAAGGAGCG | -0.0556 |
| GCUCCGUUGGCGUAAUGGUAACGCGUUUCCCUCCUAAGGAGAAGAUUGCGGGUUCGAGUCCCGUACGGAAUG | -0.268 |
| GCUCCGUUGGCGUAAUGGUAACGCGUCUCCCUCCUAAGGAGAAGACUGCGGGUUCGAGUCCCGUAAGGAAUG | -0.0382 |
| GCUCCGUUGGCGUAAUGGUAACGCGUUUCCCUCCUAAGGAGAAGACUGCGGGUUCGAGUCCCGUAAGGAUUG | -0.222 |
| GCUCCGUUGGCGUAAUGGUAACGCGUCUCCCUCCUAAGGAGAAGAUUGCGGGUUCGAGUCCCGUAUGGAAUG | -0.0488 |
| GCUCCGUUGGCGUAAUGGUAACGCGUCUCCCUCCUAAGGAGAAGAUUGCGGGUUCGAGUCCCGUACGGGGCG | -0.016 |
| GCUCCGUUGGCGUAAUGGUAACGCGUCUCCCUCCUAAGGAGAAGAUUGCGGGUUCGAGUCCCGUACGGGUCG | -0.0822 |
| GCUCCGUUGGCGUAAUGGUAACGCGUUUCCCUCCUAAGGAGAAGACUGCGGGUUCGAGUCCCGUAUGGAACG | -0.0757 |
| GCUCCGUUGGCGUAAUGGUAACGCGUCUCCCUCCUAAGGAGAAGACUGCGGGUUCGAGUCCCGUAUGGGAUG | -0.311 |
| GCUCCGUUGGCGUAAUGGUAACGCGUUUCCCUCCUAAGGAGAAGACUGCGGGUUCGAGUCCCGUAAGGAGUG | -0.157 |
| GCUCCGUUGGCGUAAUGGUAACGCGUCUCCCUCCUAAGGAGAAGAUUGCGGGUUCGAGUCCCGUACGGAACG | 0.0244 |
| GCUCCGUUGGCGUAAUGGUAACGCGUUUCCCUCCUAAGGAGAAGAUUGCGGGUUCGAGUCCCGUAUGGGUUG | -0.411 |
| GCUCCGUUGGCGUAAUGGUAACGCGUUUCCCUCCUAAGGAGAAGAUUGCGGGUUCGAGUCCCGUAUGGAGCG | -0.04 |
| GCUCCGUUGGCGUAAUGGUAACGCGUUUCCCUCCUAAGGAGAAGAUUGCGGGUUCGAGUCCCGUAUGGAUCG | -0.0783 |

| Variant | yeast fitness (ln) |
| --- | --- |
| GCUCCGUUGGCGUAAUGGUAACGCGUCUCCCUCCUAAGGAGAAGACUGCGGGUUCGAGUCCCGUAAGGGGCG | -0.0883 |
| GCUCCGUUGGCGUAAUGGUAACGCGUCUCCCUCCUAAGGAGAAGACUGCGGGUUCGAGUCCCGUAAGGGUCG | -0.0958 |
| GCUCCGUUGGCGUAAUGGUAACGCGUCUCCCUCCUAAGGAGAAGAUUGCGGGUUCGAGUCCCGUACGGGUUG | -0.169 |
| GCUCCGUUGGCGUAAUGGUAACGCGUUUCCCUCCUAAGGAGAAGAUUGCGGGUUCGAGUCCCGUAUGGAGUG | -0.075 |
| GCUCCGUUGGCGUAAUGGUAACGCGUCUCCCUCCUAAGGAGAAGAUUGCGGGUUCGAGUCCCGUAAGGAGUG | -0.168 |
| GCUCCGUUGGCGUAAUGGUAACGCGUUUCCCUCCUAAGGAGAAGAUUGCGGGUUCGAGUCCCGUAUGGAUUG | -0.199 |
| GCUCCGUUGGCGUAAUGGUAACGCGUCUCCCUCCUAAGGAGAAGAUUGCGGGUUCGAGUCCCGUACGGGACG | -0.0478 |
| GCUCCGUUGGCGUAAUGGUAACGCGUCUCCCUCCUAAGGAGAAGACUGCGGGUUCGAGUCCCGUAUGGGGUG | -0.101 |
| GCUCCGUUGGCGUAAUGGUAACGCGUCUCCCUCCUAAGGAGAAGAUUGCGGGUUCGAGUCCCGUAUGGGACG | -0.224 |
| GCUCCGUUGGCGUAAUGGUAACGCGUUUCCCUCCUAAGGAGAAGACUGCGGGUUCGAGUCCCGUAUGGGUUG | -0.453 |
| GCUCCGUUGGCGUAAUGGUAACGCGUCUCCCUCCUAAGGAGAAGAUUGCGGGUUCGAGUCCCGUACGGAAUG | -0.069 |
| GCUCCGUUGGCGUAAUGGUAACGCGUCUCCCUCCUAAGGAGAAGAUUGCGGGUUCGAGUCCCGUACGGAUUG | -0.0871 |
| GCUCCGUUGGCGUAAUGGUAACGCGUUUCCCUCCUAAGGAGAAGACUGCGGGUUCGAGUCCCGUACGGAAUG | -0.273 |
| GCUCCGUUGGCGUAAUGGUAACGCGUUUCCCUCCUAAGGAGAAGAUUGCGGGUUCGAGUCCCGUAUGGGAUG | -0.243 |
| GCUCCGUUGGCGUAAUGGUAACGCGUCUCCCUCCUAAGGAGAAGAUUGCGGGUUCGAGUCCCGUAAGGAUUG | -0.0668 |
| GCUCCGUUGGCGUAAUGGUAACGCGUCUCCCUCCUAAGGAGAAGACUGCGGGUUCGAGUCCCGUAAGGAGUG | -0.196 |
| GCUCCGUUGGCGUAAUGGUAACGCGUCUCCCUCCUAAGGAGAAGAUUGCGGGUUCGAGUCCCGUAUGGGGCG | -0.02 |
| GCUCCGUUGGCGUAAUGGUAACGCGUCUCCCUCCUAAGGAGAAGAUUGCGGGUUCGAGUCCCGUAUGGGUCG | -0.0518 |
